# This excerpt belongs to a sample that is enriched for hits.
# H69AR growth 86K: proliferation blockers of H69AR lung cancer cells, primary screen, cell-based, human, 86K library | H69AR lung tumor viability, ATP luminescence, 72 h; stronger effect = lower value | viability, % at 10 µM | actives 6% (n = 85,000);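 active = viability at or below 40%; inactive = viability above 40%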;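 note: multidrug resistant small cell line overexpressing MRP-1 efflux transporter; 100% = mean luminescence of untreated control wells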
# HUVEC prolif 384: inhibitors of HUVEC proliferation, primary screen, cell-based, 384-well | CellTiter-Glo luminescence, 72 h; stronger effect = lower value | actives 1.1% (n = 86,000) | AID 648, 2007 | viability, % at 10 µM (by protocol);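 active = viability at or below 30%; inactive = viability above 30%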;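 note: 100% = median luminescence of DMSO-only cell control wells on each plate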
# HCT116 bCat-KO: primary screen for growth suppressors in beta-catenin knockout HCT116 cells (colon tumor, human). HCT116 beta-catenin knockout viability, CellTiter-Glo, 60 h; stronger effect = lower value. viability, % at 10 µM. actives 1.5% (n = 140,000). AID 818, 2007;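 active = viability at or under a set limit, the compound median less 4 SD, cut at about 6% in these data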;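 note: 0% = Hyamine 1622 control at 20 µM and 100% = untreated cell control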
# Lung fibro prol: antiproliferative effect on LL 47 fibroblasts – human, LL 47 cells, CellTiter-Glo luminescence, primary screen. LL 47 human lung fibroblast viability, ATP luminescence; stronger effect = lower value. viability, % at 10 µM. actives 1.1% (n = 85,000);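 active = viability at or below 50% in the single dose screen; inactive = viability above 50%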;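 note: compound exposure lasted 72 h before the ATP readout; 100% = median luminescence of untreated cell-only wells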
#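 Benchmarks: Cell-only wells, no compound | Test system: LL 47 human lung fibroblasts, passage 12 or lower | Input: 1,150 cells/well | Measured by: CellTiter-Glo luminescence measuring cellular ATP | Medium: IMEM, 15% FBS supplement | Schedule: Overnight attachment after seeding, then 72 h compound exposure at 37 °C | Doses: Compound addition at 0.1% DMSO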
# Pyk2 oligo antag: antagonists of Pyk2 self-association, primary screen, Q293 cells, FERM NanoBiT luminescence, HTS. Protein-tyrosine kinase 2-beta (Homo sapiens), Q14289. stronger effect = lower value. z-score (the deposit names both 25 µM and 10 µM). actives 0.83% (n = 99,000). AID 1347419, 2020;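 active = Z-score of -3 or lower, scaled per plate to the spread of control and sample wells; inactive = z-score above -3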;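 note: negative z-score means lost luminescence so less FERM oligomerization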
# Target sequence (Q14289 whole entry, looked up): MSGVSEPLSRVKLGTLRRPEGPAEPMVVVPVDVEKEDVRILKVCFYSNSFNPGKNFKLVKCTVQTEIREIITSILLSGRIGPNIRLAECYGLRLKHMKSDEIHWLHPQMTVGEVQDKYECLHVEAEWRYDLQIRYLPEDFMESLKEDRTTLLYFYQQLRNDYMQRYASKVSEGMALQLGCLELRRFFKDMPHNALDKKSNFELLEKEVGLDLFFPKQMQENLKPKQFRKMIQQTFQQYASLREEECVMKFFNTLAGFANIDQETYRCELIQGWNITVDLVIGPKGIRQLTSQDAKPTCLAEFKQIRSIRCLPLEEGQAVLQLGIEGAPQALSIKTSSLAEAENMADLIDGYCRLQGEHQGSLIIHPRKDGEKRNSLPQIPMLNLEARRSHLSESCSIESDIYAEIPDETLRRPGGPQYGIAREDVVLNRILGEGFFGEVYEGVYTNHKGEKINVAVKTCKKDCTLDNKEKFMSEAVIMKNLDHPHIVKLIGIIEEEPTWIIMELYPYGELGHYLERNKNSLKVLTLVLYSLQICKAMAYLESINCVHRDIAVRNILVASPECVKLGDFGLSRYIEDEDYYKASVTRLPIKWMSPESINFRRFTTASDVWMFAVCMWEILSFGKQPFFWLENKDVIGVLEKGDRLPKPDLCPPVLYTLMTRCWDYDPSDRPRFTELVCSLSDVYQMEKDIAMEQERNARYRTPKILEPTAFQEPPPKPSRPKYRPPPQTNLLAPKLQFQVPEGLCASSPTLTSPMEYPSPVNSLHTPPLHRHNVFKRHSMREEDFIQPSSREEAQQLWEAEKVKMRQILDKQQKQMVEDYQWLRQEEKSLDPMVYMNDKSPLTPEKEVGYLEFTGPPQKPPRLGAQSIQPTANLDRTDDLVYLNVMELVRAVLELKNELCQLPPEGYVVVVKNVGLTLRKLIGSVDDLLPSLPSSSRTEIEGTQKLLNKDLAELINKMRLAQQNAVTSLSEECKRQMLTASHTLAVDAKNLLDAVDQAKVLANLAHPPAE
# PTEN del growth: growth suppression of PTEN-null HCT116, primary screen, cell-based, CellTiter-Glo; HCT116 PTEN-null viability, 60 h; stronger effect = lower value; viability, % at 10 µM; actives 1.2% (n = 140,000); AID 827, 2007;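 active = viability at or below a set limit, 4 SD under the median of all tested compounds, cut at about 3.7% in these data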;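 note: PTEN knockout HCT116 line with beta catenin targeted HCT116 as companion control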
# An asterisk follows results filed as active; · = not tested or not shown.
SMILES,H69AR growth 86K,HUVEC prolif 384,HCT116 bCat-KO,Lung fibro prol,Pyk2 oligo antag,PTEN del growth
CCOC(=O)c1ccc(Nc2nc(-c3cccnc3)nc3ccccc23)cc1,·,·,71,·,-3.5*,64
Cc1nc2nc(C)c(CCC(=O)NCc3ccc4c(c3)OCO4)c(C)n2n1,26*,96,107,99,-0.77,98
OC(CNCC1CCCO1)Cn1c2ccc(Cl)cc2c2cc(Cl)ccc21 (stereo unspecified),1.0*,2.2*,1.5*,2.4*,-0.32,2.1*
Cc1ccc(-c2nnc(Sc3nc4ccccc4o3)c3ccccc23)cc1,·,·,34,·,0.47,25
Cc1ccc2nc(-c3ccccn3)cc(C(=O)N3CCN(c4ncccn4)CC3)c2c1,57,80,79,106,-0.54,75
COc1ccc(-c2cc(OC)c3c(C)oc(C)c3c(=O)c2)cc1OC,58,86,71,92,1.2,77
COc1ccccc1NS(=O)(=O)c1cccc(C(=O)N/N=C/c2ccc3c(c2)OCCO3)c1,·,·,101,·,·,104
O=C(Nc1ccncc1)c1ccc(NS(=O)(=O)c2cccc(F)c2)cc1,·,·,81,·,-0.7,83
O=C1NC(c2cccs2)Nc2ccccc21 (stereo unspecified),61,100,84,100,0.42,66
COc1ccc(-c2csc(NC(=O)c3ccc(S(=O)(=O)N4CCc5ccccc5C4)cc3)n2)c(OC)c1,·,·,68,·,·,77
Cc1ccc(-n2c(C)cc(C3=NNC(=NC4CC4)SC3)c2C)cc1C,·,·,61,·,·,71
CCNc1nc(NC(C)C)nc(N(C#N)CCOc2ccc(Cl)cc2Cl)n1,22*,76,55,93,-2.5,64
Cc1nc(SCC(=O)Nc2ccc3c(c2)OCO3)c(C#N)c2c1CCCC2,57,84,84,109,-3.2*,77
CC1(C)Cc2c(C#N)c(SCCOc3ccccc3)nc(N3CCOCC3)c2CO1,32*,61,64,85,-1.6,62
O=C(c1ccc(S(=O)(=O)c2ccccc2Cl)c([N+](=O)[O-])c1)N1CCN(Cc2ccccc2)CC1,·,·,4.9*,·,·,9
O=C(COc1ccccc1)n1nc(-c2ccc(Cl)cc2)nc1NCc1ccco1,12*,58,45,74,-0.59,62
CCOC(=O)c1cc(NC(=O)CSCCO)ccc1Cl,15*,105,88,97,0.26,91
CC(C)Cn1c(SCc2nc3ccccc3c(=O)[nH]2)nc2ccccc2c1=O,·,·,18,·,-1.8,28
CN(C)CCNC(=O)CNC(=S)N(Cc1ccccc1)Cc1cccnc1,·,·,97,·,·,100
Oc1c(CN2CCOCC2)cc(COCc2ccccc2)c2cccnc12,·,·,3.7*,·,0.42,2.8*
N#C/C(=C\c1ccc(OCC(N)=O)cc1)c1ccccc1,·,·,93,·,·,92
COc1ccc(NC(=O)Nc2ccc(Cc3ccncc3)cc2)cc1OC,·,·,77,·,-0.48,63
N=c1n(CCN2CCOCC2)c2ccccc2n1CC(=O)c1ccc(Cl)c(Cl)c1,0.9*,70,63,82,2,66
COc1c(N2CCN(C(=S)NCc3ccccc3)C(C)C2)c(F)cc2c(=O)c(C(=O)O)cn(C3CC3)c12 (stereo unspecified),2.5*,108,13,98,0.69,13
Cc1cc(C)c(C2=NOC3C4CCC(C4)C23)c(C)c1 (stereo unspecified),·,·,89,·,·,90
SMILES,H69AR growth 86K,HUVEC prolif 384,HCT116 bCat-KO,Lung fibro prol,Pyk2 oligo antag,PTEN del growth
CNc1ccccc(-c2ccc3cc4c(cc3n2)OCO4)c1=O,·,·,80,·,·,70
CCCCCCSC1=C(C#N)C(c2ccc(O)cc2)CC(=O)N1 (stereo unspecified),47,75,87,87,-3.3*,79
Cc1ccc(S(=O)(=O)/N=S(\C)CC2CC2(Cl)Cl)cc1 (stereo unspecified),101,104,98,104,0.34,89
Cc1ccc(Nc2cc(C)nc(-c3ccccc3O)n2)cc1,43,70,66,88,-0.01,57
Cc1cccc(NC(=S)N/N=C2\CC(C)(C)Oc3ccc(O)cc32)c1,·,·,3.9*,·,·,3.8*
O=C(NNC(=O)c1cccnc1SCc1cccc([N+](=O)[O-])c1)c1ccccn1,·,·,6.0*,·,1,10
N#Cc1c(NC(=O)c2cc(C3CC3)on2)sc2c1CCC2,33*,61,37,99,·,36
Cc1cc(N2CCOCC2)n2ncc(-c3ccccc3)c2n1,28*,77,92,81,0.44,91
COC(=O)CSC(C(=O)Nc1ccc(C)c(C)c1)c1ccccc1 (stereo unspecified),·,·,65,·,-0.65,78
CCOc1ccc(C(=O)Nc2cc(C)c3c(=O)oc4ccccc4c3n2)cc1,19*,26*,83,69,·,91
CCc1c(C(=O)N/N=C/c2ccc(C)o2)csc1C,102,105,82,100,-0.7,82
Cc1ccc2sc(-c3ccc(NC(=O)CCN4C(=O)c5ccccc5C4=O)cc3)nc2c1,·,·,89,·,·,82
Cc1nc(N)sc1N=Nc1ccc(Br)cc1,84,65,60,98,-0.62,61
CC(C)Oc1cc(O)c2c(=O)c(-c3ccc(O)cc3)coc2c1,11*,94,76,102,·,74
COc1cccc(C(=O)Nc2ccc(NC(=O)C(C)(C)C)cn2)c1,37*,100,93,·,-0.06,98
COc1ccc2[nH]c(=O)c(CN(Cc3cccs3)S(=O)(=O)c3c(C)ccc4nsnc34)cc2c1,2.7*,65,25,69,-2.5,15
N#CC(C#N)=C1NC2(CCCC2)Cc2ccccc21,·,·,92,·,0.35,97
CCCCCCOC(=O)C(C#N)c1nc2ccccc2nc1N1CCN(CC)CC1 (stereo unspecified),88,4.3*,107,84,-0.13,98
